Experimental data pooled from the literature.
Protocols differ between the studies behind these lines.
CDK16: Cyclin-dependent kinase 16 (CDK16, Homo sapiens, UniProt Q00536)
KDR: Vascular endothelial growth factor receptor 2 (KDR, Homo sapiens, UniProt P35968)
PADI1: Protein-arginine deiminase type-1 (PADI1, Homo sapiens, UniProt Q9ULC6)
ATAD2 bromodomain: ATPase family AAA domain-containing protein 2, bromodomain (ATAD2, Homo sapiens, UniProt Q6PL18)
PIKFYVE: 1-phosphatidylinositol 3-phosphate 5-kinase (PIKFYVE, Homo sapiens, UniProt Q9Y2I7)

| SMILES | target | test | test system | setting | measurement | value |
| --- | --- | --- | --- | --- | --- | --- |
| Cc1ccc(C(=O)NCc2ccsc2)cc1C#Cc1cn(C(C)C)c2ncnc(N)c12 | [Pyruvate dehydrogenase (acetyl-transferring)] kinase isozyme 2, mitochondrial (PDK2, Homo sapiens, UniProt Q15119) | enzyme activity, inhibitor | – | 1 µM | activity vs control | 91% |
| CCC1(CC)NC(=O)c2c(c3ccc(Cl)c(Cl)c3n2C)C1C#N (stereo not drawn) | CDK16 | thermal stability, DSF | – | 10 µM | ΔTm | 0.3 °C |
| COc1ccc(NC(=O)c2c(Nc3ccccc3)sc(C#N)c2NC(=O)CNc2ccc(Br)cc2)cc1 | KDR | enzyme activity, inhibitor | – | 100 µM | remaining activity | 22.3% |
| NS(=O)(=O)c1ccc(Nc2nc(-c3ccc(F)cc3)c3ccccc3n2)cc1 | ATPase family AAA domain-containing protein 2 (ATAD2, Homo sapiens, UniProt Q6PL18) | binding, competition with immobilised ligand | – | 1 µM | remaining binding | 85% |
| NC(=O)[C@H](CCCN=C(N)N)NC(=O)c1ccccc1 | PADI1 | enzyme activity, substrate | – | – | Km | 160 µM |
| NCCCC[C@H](NC(=O)[C@@H]1CCCN1C(=O)[C@@H]1CSSC[C@H](NC(=O)CNC(=O)CNC(=O)CN)C(=O)N[C@@H](Cc2ccc(O)cc2)C(=O)N[C@@H](Cc2ccccc2)C(=O)N[C@@H](CCC(N)=O)C(=O)N[C@@H](CC(N)=O)C(=O)N1)C(=O)NCC(N)=O | Vasopressin V1a receptor (AVPR1A, Homo sapiens, UniProt P37288) | calcium signal, agonist | CHO-S | – | Emax | 41% |
| C[S+]([O-])c1ccc(-c2nc(-c3ccncc3)c(-c3ccc(F)cc3)[nH]2)cc1 (stereo not drawn) | ATAD2 bromodomain | thermal stability, DSF | – | 10 µM | ΔTm | -1.47 °C |
| CN(C)C1CCN(CC#Cc2nn(C3CCCC3)c3nc(NCc4ccccc4)ncc23)C1 (stereo not drawn) | Dual specificity mitogen-activated protein kinase kinase 1 (MAP2K1, Homo sapiens, UniProt Q02750) | enzyme activity, inhibitor, FRET | – | 1 µM | inhibition | 9% |
| CC(C)(C)n1nnc([C@H](CCCNC(=N)CCl)NC(=O)c2ccccc2C(=O)O)n1 | PADI1 | enzyme activity, inhibitor | – | – | kinact/KI | 2700 M⁻¹ s⁻¹ |
| Cn1c2c(c3ccc(Cl)c(Cl)c31)C(C#N)C1(CCNCC1)NC2=O (racemic) | CDK16 | thermal stability, DSF | – | 10 µM | ΔTm | 2.6 °C |
| N=C(CCl)NCCC[C@H](NC(=O)c1ccccc1C(=O)O)c1nn[nH]n1 | PADI1 | enzyme activity, inhibitor | – | – | kinact/KI | 1370 M⁻¹ s⁻¹ |
| Cc1cnc(Nc2ccc(OCCN3CCCC3)cc2)nc1Nc1cccc(S(=O)(=O)NC(C)(C)C)c1 | ATAD2 bromodomain | thermal stability, DSF | – | 10 µM | ΔTm | -0.25 °C |
| N=C(CF)NCCC[C@H](NC(=O)c1ccc(-c2ccccc2)cc1)c1nn[nH]n1 | PADI1 | enzyme activity, inhibitor | – | – | kinact/KI | 13.7 M⁻¹ s⁻¹ |
| COc1ccc(NC(=O)c2c(Nc3ccccc3)sc(C(=O)NN=Cc3cc(OC)c(OC)c(OC)c3)c2NC(C)=O)cc1 | KDR | enzyme activity, inhibitor | – | 0.1 µM | remaining activity | 95.4% |
| Cc1ccc(C(=O)Nc2ccc(CN3CCN(C)CC3)c(C(F)(F)F)c2)cc1C#Cc1cnc2cccnn12 | PIKFYVE | cell-free assay | – | 23.5 nM | remaining signal | 100% |
| Cc1cc2c(cc1N1C(=O)c3cccc4c(Cl)ccc(c34)C1=O)n(C)c(=O)n2C | ATAD2 bromodomain | thermal stability, DSF | – | 10 µM | ΔTm | 0 °C |
| COc1ccc(NC(=O)c2c(Nc3ccccc3)sc(C(=O)NN=Cc3ccc(Cl)cc3)c2NC(C)=O)cc1 | KDR | enzyme activity, inhibitor | – | 10 µM | remaining activity | 71.4% |
| CC(C)(C)n1nnc([C@H](CCCNC(=N)CCl)NC(=O)c2ccc(-c3ccccc3)cc2)n1 | PADI1 | enzyme activity, inhibitor | – | – | kinact/KI | 46.2 M⁻¹ s⁻¹ |
| COc1ccc(C=NNC(=O)c2sc(Nc3ccccc3)c(C(=O)Nc3ccc(OC)cc3)c2NC(C)=O)cc1 | KDR | enzyme activity, inhibitor | – | 10 nM | remaining activity | 96% |
| N=C(CF)NCCC[C@H](NC(=O)c1ccccc1C(=O)O)c1nn[nH]n1 | PADI1 | enzyme activity, inhibitor | – | – | kinact/KI | 1360 M⁻¹ s⁻¹ |
| COc1ccc(NC(=O)c2c(Nc3ccccc3)sc(C#N)c2NC(=O)CNc2ccc([N+](=O)[O-])cc2)cc1 | KDR | enzyme activity, inhibitor | – | 100 µM | remaining activity | 68.8% |
| CC(C)(C)n1nnc([C@H](CCCNC(=N)CCl)NC(=O)c2ccccc2)n1 | PADI1 | enzyme activity, inhibitor | – | – | kinact/KI | 52.4 M⁻¹ s⁻¹ |
| Nc1ncnc2occ(-c3ccc(NC(=O)Nc4cc(C(F)(F)F)ccc4F)cc3)c12 | PIKFYVE | cell-free assay | – | 20 µM | remaining signal | 19% |
| COc1ccc(NC(=O)c2c(Nc3ccccc3)sc(C#N)c2NC(=O)CNc2ccc(Cl)cc2)cc1 | KDR | enzyme activity, inhibitor | – | 1 µM | remaining activity | 41.1% |
